In ChEMBL document CHEMBL4145448, “Broad activity of diphenyleneiodonium analogues against Mycobacterium tuberculosis, malaria parasites and bacterial pathogens” (Eur J Med Chem, 2018):

Tests used:
Pseudomonas aeruginosa [1] = experiment: Antibacterial activity against Pseudomonas aeruginosa QLD PSA 1 after 18 hrs by broth microdilution method; format: functional; details: QLD PSA 1, 18 h
In short: (§1)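 Broth microdilution per CLSI in cation-adjusted Mueller-Hinton broth. 100 µL inoculum (~10^6 cfu/mL in CaMHB) mixed with 100 µL CaMHB containing compound, 0 to 128 µM. Incubated 18 h at 37 °C. MIC taken as the lowest concentration with no visible growth. Polymyxin B served as positive control. Isolates were stored at -80 °C in tryptone soy broth with 20% glycerol.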

Pseudomonas aeruginosa [2] = experiment: Antibacterial activity against Pseudomonas aeruginosa isolate 18878B klon 1 after 18 hrs by broth microdilution method; format: functional; details: isolate 18878B klon 1, 18 h; in short: as §1
Pseudomonas aeruginosa [3] = experiment: Antibacterial activity against Pseudomonas aeruginosa isolate M146201 after 18 hrs by broth microdilution method; format: functional; details: isolate M146201, 18 h; in short: as §1
Acinetobacter baumannii [4] = experiment: Antibacterial activity against Acinetobacter baumannii ATCC 19606 after 18 hrs by broth microdilution method; format: functional; details: ATCC 19606 = CIP 70.34 = JCM 6841, 18 h; in short: as §1
Acinetobacter baumannii [5] = experiment: Antibacterial activity against Acinetobacter baumannii isolate 246-01-C after 18 hrs by broth microdilution method; format: functional; in short: as §1
Acinetobacter baumannii [6] = experiment: Antibacterial activity against Acinetobacter baumannii ATCC 17978 after 18 hrs by broth microdilution method; format: functional; details: ATCC 17978, 18 h; in short: as §1
Acinetobacter baumannii [7] = experiment: Antibacterial activity against Acinetobacter baumannii ATCC 19606 col10 after 18 hrs by broth microdilution method; format: functional; details: ATCC 19606 = CIP 70.34 = JCM 6841 col10, 18 h; in short: as §1
Acinetobacter baumannii [8] = experiment: Antibacterial activity against Acinetobacter baumannii isolate 07AC-336 after 18 hrs by broth microdilution method; format: functional; details: isolate 07AC-336, 18 h; in short: as §1
Acinetobacter baumannii [9] = experiment: Antibacterial activity against Acinetobacter baumannii ATCC 17978 col10 after 18 hrs by broth microdilution method; format: functional; details: ATCC 17978 col10, 18 h; in short: as §1
Klebsiella pneumoniae [10] = experiment: Antibacterial activity against Klebsiella pneumoniae isolate M320445 after 18 hrs by broth microdilution method; format: functional; details: isolate M320445, 18 h; in short: as §1
Klebsiella pneumoniae [11] = experiment: Antibacterial activity against Klebsiella pneumoniae isolate 1 after 18 hrs by broth microdilution method; format: functional; details: isolate 1, 18 h; in short: as §1
Enterococcus faecium = experiment: Antibacterial activity against vancomycin-resistant Enterococcus faecium ATCC 700221 after 18 hrs by broth microdilution method; format: functional; details: ATCC 700221, 18 h; in short: as §1
Klebsiella pneumoniae [12] = experiment: Antibacterial activity against Klebsiella pneumoniae isolate 248-33-D after 18 hrs by broth microdilution method; format: functional; in short: as §1
Escherichia coli = experiment: Antibacterial activity against Escherichia coli N4149 after 18 hrs by broth microdilution method; format: functional; details: N4149, 18 h; in short: as §1
Staphylococcus aureus [13] = experiment: Antibacterial activity against methicillin-resistant Staphylococcus aureus ATCC 43300 after 18 hrs by broth microdilution method; format: functional; details: ATCC 43300, 18 h; in short: as §1
Staphylococcus aureus [14] = experiment: Antibacterial activity against vancomycin-intermediate Staphylococcus aureus ATCC 700698 after 18 hrs by broth microdilution method; format: functional; details: ATCC 700698, 18 h; in short: as §1
Staphylococcus aureus [15] = experiment: Antibacterial activity against vancomycin-resistant Staphylococcus aureus ATCC 700699 after 18 hrs by broth microdilution method; format: functional; details: ATCC 700699, 18 h; in short: as §1
[16] = Selectivity index, ratio of CC50 for human HepG2 cells in presence of 1% FBS to MIC for Pseudomonas aeruginosa ATCC 27853; format: toxicity; details: read-out: Selectivity Index
In short: (§2)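 Selectivity index is CC50 (1% FBS) divided by MIC. […] They then got compound at 300 to 0.14 µM (3-fold steps) for 24 h at 37 °C, 5% CO2. Resazurin (10 µM, 2 h) was read at ex/em 560/590 in duplicate wells. For MIC, CLSI broth microdilution was run in CaMHB with ~10^6 cfu/mL inoculum and 0–128 µM compound.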

[17] = Selectivity index, ratio of CC50 for human HepG2 cells in presence of 1% FBS to MIC for Pseudomonas aeruginosa QLD PSA 1; format: toxicity; details: read-out: Selectivity Index; in short: as §2
[18] = Selectivity index, ratio of CC50 for human HepG2 cells in presence of 1% FBS to MIC for Acinetobacter baumannii ATCC 19606; format: toxicity; details: read-out: Selectivity Index
[19] = Selectivity index, ratio of CC50 for human HepG2 cells in presence of 1% FBS to MIC for Acinetobacter baumannii ATCC 17978; format: toxicity; details: read-out: Selectivity Index
[20] = Selectivity index, ratio of CC50 for human HepG2 cells in presence of 1% FBS to MIC for Acinetobacter baumannii ATCC 19606 col10; format: toxicity; details: read-out: Selectivity Index
[21] = Selectivity index, ratio of CC50 for human HepG2 cells in presence of 1% FBS to MIC for Acinetobacter baumannii isolate 07AC-336; format: toxicity; details: read-out: Selectivity Index
[22] = Selectivity index, ratio of CC50 for human HepG2 cells in presence of 1% FBS to MIC for Acinetobacter baumannii ATCC 17978 col10; format: toxicity; details: read-out: Selectivity Index
[23] = Selectivity index, ratio of CC50 for human HepG2 cells in presence of 1% FBS to MIC for Klebsiella pneumoniae ATCC 13883; format: toxicity; details: read-out: Selectivity Index
[24] = Selectivity index, ratio of CC50 for human HepG2 cells in presence of 1% FBS to MIC for Klebsiella pneumoniae isolate M320445; format: toxicity; details: read-out: Selectivity Index
[25] = Selectivity index, ratio of CC50 for human HepG2 cells in presence of 1% FBS to MIC for Klebsiella pneumoniae isolate 1; format: toxicity; details: read-out: Selectivity Index
[26] = Selectivity index, ratio of CC50 for human HepG2 cells in presence of 1% FBS to MIC for Klebsiella pneumoniae isolate 224-11-C; format: toxicity; details: read-out: Selectivity Index
[27] = Selectivity index, ratio of CC50 for human HepG2 cells in presence of 1% FBS to MIC for Escherichia coli N2381; format: toxicity; details: read-out: Selectivity Index
[28] = Selectivity index, ratio of CC50 for human HepG2 cells in presence of 1% FBS to MIC for Escherichia coli N11281; format: toxicity; details: read-out: Selectivity Index
[29] = Selectivity index, ratio of CC50 for human HepG2 cells in presence of 1% FBS to MIC for vancomycin-resistant Enterococcus faecium ATCC 700221; format: toxicity; details: read-out: Selectivity Index; in short: as §2
[30] = Selectivity index, ratio of CC50 for human HepG2 cells in presence of 1% FBS to MIC for vancomycin-intermediate Staphylococcus aureus ATCC 700698; format: toxicity; details: read-out: Selectivity Index; in short: as §2
[31] = Selectivity index, ratio of CC50 for human HepG2 cells in presence of 1% FBS to MIC for vancomycin-resistant Staphylococcus aureus ATCC 700699; format: toxicity; details: read-out: Selectivity Index; in short: as §2
[32] = system: Mycobacterium tuberculosis; experiment: Antimycobacterial activity against Mycobacterium tuberculosis H37Rv ATCC 25618 after 7 days by resazurin dye based assay; format: functional; details: H37Rv ATCC 25618, 168 h
In short: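 H37Rv grown at 37 °C in 7H9 with 10% ADC, 0.5% glycerol and 0.02% tyloxapol. Compounds serially diluted in water, 0 to 10 µM, in triplicate. Culture adjusted to OD600 0.001 and incubated 7 days at 37 °C. Resazurin (0.05% w/v) added for 4-24 h and fluorescence read at 590 nm. MIC is the lowest concentration giving complete growth inhibition versus untreated. Rifampicin served as control.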

Compound `Clc1cccc2c1-c1ccccc1[I+]2` has an MIC (Pseudomonas aeruginosa [1]) of 0.54 µM, an MIC (Pseudomonas aeruginosa [2]) of under 0.27 µM and an MIC (Pseudomonas aeruginosa [3]) of 0.54 µM. The MIC (Acinetobacter baumannii [4]) was under 0.27 µM, the MIC (Acinetobacter baumannii [5]) was under 0.27 µM and the MIC (Acinetobacter baumannii [6]) was under 0.27 µM. The MIC (Acinetobacter baumannii [7]) was under 0.27 µM, the MIC (Acinetobacter baumannii [8]) was under 0.27 µM and the MIC (Acinetobacter baumannii [9]) was under 0.27 µM. The MIC (Klebsiella pneumoniae [10]) was 8.6 µM, the MIC (Klebsiella pneumoniae [11]) was 8.6 µM and the MIC (Enterococcus faecium) was under 0.27 µM. The MIC (Klebsiella pneumoniae [12]) was 8.6 µM, the MIC (Escherichia coli) was 0.54 µM and the MIC (Staphylococcus aureus [13]) was 1.1 µM. The MIC (Staphylococcus aureus [14]) was 2.3 µM, the MIC (Staphylococcus aureus [15]) was 1.1 µM and the selectivity ratio [16] was under 2.4. It also gave a selectivity ratio [17] of 1.2, a selectivity ratio [18] of under 2.4 and a selectivity ratio [19] of under 2.4. For the same compound, the selectivity ratio [20] was under 2.4, the selectivity ratio [21] was under 2.4 and the selectivity ratio [22] was under 2.4. It also gave a selectivity ratio [23] of 0.15, a selectivity ratio [24] of 0.08 and a selectivity ratio [25] of 0.08. It also gave a selectivity ratio [26] of 0.08, a selectivity ratio [27] of 1.2 and a selectivity ratio [28] of 0.31. The selectivity ratio [29] was under 2.4, the selectivity ratio [30] was 0.29 and the selectivity ratio [31] was 0.61. For the same compound, the MIC [32] was 0.28 µM.

`Cc1ccc2c(c1)[I+]c1ccccc1-2.O=S(=O)([O-])C(F)(F)F` showed an MIC (Pseudomonas aeruginosa [1]) of over 72 µM, an MIC (Pseudomonas aeruginosa [2]) of 4.5 µM and an MIC (Pseudomonas aeruginosa [3]) of 36 µM. The MIC (Acinetobacter baumannii [4]) was 9.1 µM, the MIC (Acinetobacter baumannii [5]) was 18 µM and the MIC (Acinetobacter baumannii [6]) was 4.5 µM. It also gave an MIC (Acinetobacter baumannii [7]) of 4.5 µM, an MIC (Acinetobacter baumannii [8]) of 18 µM and an MIC (Acinetobacter baumannii [9]) of 1.1 µM. It also gave an MIC (Klebsiella pneumoniae [10]) of 36 µM, an MIC (Klebsiella pneumoniae [11]) of 72 µM and an MIC (Enterococcus faecium) of 4.5 µM. The MIC (Klebsiella pneumoniae [12]) was 72 µM, the MIC (Escherichia coli) was 72 µM and the MIC (Staphylococcus aureus [13]) was 4.5 µM. For the same compound, the MIC (Staphylococcus aureus [14]) was 9.1 µM, the MIC (Staphylococcus aureus [15]) was 9.05 µM and the selectivity ratio [16] was 0.05. For the same compound, the selectivity ratio [17] was over 0.05, the selectivity ratio [18] was 0.41 and the selectivity ratio [19] was 0.81. The selectivity ratio [20] was 0.81, the selectivity ratio [21] was 0.21 and the selectivity ratio [22] was 3.2. It also gave a selectivity ratio [23] of 0.05, a selectivity ratio [24] of 0.11 and a selectivity ratio [25] of 0.05. The selectivity ratio [26] was 0.05, the selectivity ratio [27] was 0.05 and the selectivity ratio [28] was 0.11. The selectivity ratio [29] was 0.81, the selectivity ratio [30] was 0.41 and the selectivity ratio [31] was 0.398. For the same compound, the MIC [32] was 0.57 µM.
